In ChEMBL document CHEMBL1121438, “Synthesis and antitumor activity of analogues of the antitumor antibiotic chartreusin” (J Med Chem, 1980):

How the values were obtained:
L1210 [1] = experiment: Evaluated for growth inhibition against cultured L1210 cells after 48 hour drug exposure in trial 2 at a dose of 1.44*10e-9; assay type: functional, Mus musculus
[2] = Partition coefficient (logP); assay type: physicochemical; settings: octanol/water
L1210 [3] = experiment: Evaluated for growth inhibition against cultured L1210 cells after 48 hour drug exposure in trial 1 at a dose of 1.44*10e-9; assay type: functional, Mus musculus
L1210 [4] = experiment: Evaluated for growth inhibition against cultured L1210 cells after 48 hour drug exposure in trial 2 at a dose of 1.44*10e-8; assay type: functional, Mus musculus
L1210 [5] = experiment: Evaluated for growth inhibition against cultured L1210 cells after 48 hour drug exposure in trial 1 at a dose of 1.44*10e-8; assay type: functional, Mus musculus
L1210 [6] = experiment: Evaluated for growth inhibition against cultured L1210 cells after 48 hour drug exposure in trial 2 at a dose of 1.45*10e-9; assay type: functional, Mus musculus
L1210 [7] = experiment: Evaluated for growth inhibition against cultured L1210 cells after 48 hour drug exposure in trial 2 at a dose of 1.45*10e-8; assay type: functional, Mus musculus
Mus musculus [8] = experiment: Evaluated % increase in life span in vivo against P388 Murine leukemia cells in trial 2 at a dose of 100 mg/kg; assay type: functional
Procedure, shortened: (§1)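 Male CDF1 mice (17-22 g) inoculated ip with 10^6 P388 cells on day 0. Six animals per dose level. Activity is the median increase in life span over untreated controls (% ILS); body weight change of test vs control measured on days 1 and 5.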

Mus musculus [9] = experiment: Evaluated % increase in life span in vivo against P388 Murine leukemia cells in trial 2 at a dose of 200 mg/kg; assay type: functional; procedure, shortened: as §1
Mus musculus [10] = experiment: Evaluated % increase in life span in vivo against P388 Murine leukemia cells in trial 1 at a dose of 100 mg/kg; assay type: functional; procedure, shortened: as §1
Mus musculus [11] = experiment: Evaluated % increase in life span in vivo against P388 Murine leukemia cells in trial 1 at a dose of 25 mg/kg; assay type: functional; procedure, shortened: as §1
Mus musculus [12] = experiment: Evaluated % increase in life span in vivo against P388 Murine leukemia cells in trial 1 at a dose of 200 mg/kg; assay type: functional; procedure, shortened: as §1
Mus musculus [13] = experiment: Evaluated % increase in life span in vivo against P388 Murine leukemia cells in trial 1 at a dose of 12.5 mg/kg; assay type: functional; procedure, shortened: as §1
Mus musculus [14] = experiment: Evaluated % increase in life span in vivo against P388 Murine leukemia cells in trial 2 at a dose of 25 mg/kg; assay type: functional; procedure, shortened: as §1
L1210 [15] = experiment: Evaluated for growth inhibition against cultured L1210 cells after 48 hour drug exposure in trial 1 at a dose of 1.45*10e-9; assay type: functional, Mus musculus
Mus musculus [16] = experiment: Evaluated % increase in life span in vivo against P388 Murine leukemia cells in trial 2 at a dose of 12.5 mg/kg; assay type: functional; procedure, shortened: as §1
L1210 [17] = experiment: Evaluated for growth inhibition against cultured L1210 cells after 48 hour drug exposure in trial 1 at a dose of 1.45*10e-8; assay type: functional, Mus musculus
Mus musculus [18] = experiment: Evaluated % increase in life span in vivo against P388 Murine leukemia cells in trial 2 at a dose of 50 mg/kg; assay type: functional; procedure, shortened: as §1
Mus musculus [19] = experiment: Evaluated % increase in life span in vivo against P388 Murine leukemia cells in trial 1 at a dose of 50 mg/kg; assay type: functional; procedure, shortened: as §1
[20] = Partition coefficient (logP) (HPLC); assay type: physicochemical; settings: octanol/water
Procedure, shortened: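 Relative log P by the reversed-phase LC method of McCall: octadecylsilyl column eluted with acetonitrile–water (1:1). The system was calibrated with a reference compound of known octanol/water log P, and log P values were derived from elution times.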

[21] = Partition coefficient determined using pi values; assay type: physicochemical; settings: octanol/water
Procedure, shortened: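 Calculated log P: the aglycon value was summed with the π value of the glycosyl substituent, using literature −2.84 for O-β-glucosyl and −3.24 for maltosyl.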

L1210 [22] = experiment: Evaluated for growth inhibition against cultured L1210 cells after 48 hour drug exposure in trial 1 at a dose of 1.65*10e-8; assay type: functional, Mus musculus
L1210 [23] = experiment: Evaluated for growth inhibition against cultured L1210 cells after 48 hour drug exposure in trial 2 at a dose of 1.65*10e-8; assay type: functional, Mus musculus
L1210 [24] = experiment: Evaluated for growth inhibition against cultured L1210 cells after 48 hour drug exposure in trial 2 at a dose of 1.65*10e-9; assay type: functional, Mus musculus
L1210 [25] = experiment: Evaluated for growth inhibition against cultured L1210 cells after 48 hour drug exposure in trial 1 at a dose of 1.65*10e-9; assay type: functional, Mus musculus

## Cc1ccc2oc(=O)c3c(O)c4cccc(O[C@H]5O[C@H](C)[C@H](O)[C@H](O)[C@H]5O)c4c4oc(=O)c1c2c34
L1210 [1]
  Inhibition: 65%
[2]
  logP: 2.07
L1210 [3]
  Inhibition: 71%
L1210 [4]
  Inhibition: 100%
L1210 [5]
  Inhibition: 100%

## CO[C@H]1[C@@H](O)[C@@H](C)O[C@H](O[C@H]2[C@@H](Oc3cccc4c(O)c5c(=O)oc6ccc(C)c7c(=O)oc(c34)c5c67)O[C@H](C)[C@H](O)[C@@H]2O)[C@@H]1O
L1210 [6]
  Inhibition: 32%
L1210 [7]
  Inhibition: 100%
Mus musculus [8]
  ILS at 100 mg/kg: 45%
[2]
  logP: 1.8
Mus musculus [9]
  ILS at 200 mg/kg: 58%
Mus musculus [10]
  ILS at 100 mg/kg: 93%
Mus musculus [11]
  ILS at 25 mg/kg: 47%
Mus musculus [12]
  ILS at 200 mg/kg: 43%
Mus musculus [13]
  ILS at 12.5 mg/kg: 46%
Mus musculus [14]
  ILS at 25 mg/kg: 56%
L1210 [15]
  Inhibition: 21%
Mus musculus [16]
  ILS at 12.5 mg/kg: 17%
L1210 [17]
  Inhibition: 100%
Mus musculus [18]
  ILS at 50 mg/kg: 54%
Mus musculus [19]
  ILS at 50 mg/kg: 60%

## Cc1ccc2oc(=O)c3c(O)c4cccc(O[C@H]5O[C@H](CO)[C@@H](O)[C@H](O)[C@H]5O)c4c4oc(=O)c1c2c34
L1210 [6]
  Inhibition: 47%
L1210 [7]
  Inhibition: 97%
[20]
  logP: 1.82
L1210 [15]
  Inhibition: 59%
L1210 [17]
  Inhibition: 100%
[21]
  logP: 1.35

## Cc1ccc2oc(=O)c3c(O)c4cccc(O)c4c4oc(=O)c1c2c34
[2]
  logP: 4.19
L1210 [22]
  Inhibition: 57%
L1210 [23]
  Inhibition: 58%
L1210 [24]
  Inhibition: 7%
L1210 [25]
  Inhibition: 0%
